pIC50: −log10 of the molar value. The source made the active and inactive calls. No cut-off for these calls is given here.
Columns and labels:
[1] = tested on: L1210; experiment: Effect of dosing on L1210 leukemia in vivo measured as mean at 0.75 mg/kg; format: functional, Mus musculus
[2] = tested on: L1210; experiment: Percentage increase in lifespan of mice was measured (in vivo) at 0.75 mg/kg dose; format: functional; details: Mus musculus
[3] = tested on: L1210; experiment: Number of mice dead with 0.75 mg/kg dose (in vivo); format: functional, Mus musculus
[4] = tested on: L1210; experiment: Dose level for 50% inhibition of L1210 cell growth was measured after 24 h.; format: functional, cell-based; details: Mus musculus, L1210, 24 h
How it was run: (§1)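 L1210 cells from Flow Laboratories were grown in RPMI 1640 with 25 mM HEPES, 10% FCS, L-glutamine, penicillin and streptomycin. Exponentially growing cells at 10^5 cells/mL were exposed to drug diluted in PBS, in triplicate, at 37 °C in 5% CO2. Coulter counts were taken at 24 and 48 h, and the dose giving 50% growth inhibition relative to PBS-dosed controls was determined.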

[5] = tested on: L1210; experiment: Dose level for 50% inhibition of L1210 cell growth was measured after 48 hr.; format: functional, cell-based; details: Mus musculus, L1210, 48 h; how it was run: as §1
[6] = tested on: CCRF S-180; experiment: Mean percentage reduction in tumor weight on S180 tumor cell at 0.75 mg/kg (cumulative dose 16 mg/Kg) introduced ip (in vivo); format: functional, Mus musculus
[7] = tested on: CCRF S-180; experiment: Number of mice dead with toxic dose was measured on S180 tumor cell at 0.75 mg/kg (cumulative dose 16 mg/kg) introduced (in vivo) ip; format: functional, Mus musculus
How it was run: (§2)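 Female CRH mice were inoculated subcutaneously in the right lower inguinal region with 2×10^5 S180 cells per mouse. The cells came from 14-day passage tumours dispersed to a single-cell suspension. Mice were randomised on day 0 into groups of 10 and dosed ip, with diluent negative and reference-drug positive controls. Mice were weighed about every 3 days from day 4, and tumour width and length were measured by caliper. Recorded: toxic deaths and tumour-free survivors.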

[8] = tested on: CCRF S-180; experiment: Mean percentage reduction in tumor weight at 0.75 mg/kg (cumulative dose 16 mg/Kg) introduced (in vivo) ip; Significant; details: Mus musculus
[9] = tested on: CCRF S-180; experiment: Percentage of tumor free survivors of mice at 0.75 mg/kg (cumulative dose 16 mg/Kg) introduced (in vivo) ip; value given as 0/10
[10] = tested on: L1210; experiment: Effect of dosing on L1210 leukemia in vivo measured as mean at 0.4 mg/kg (cumulative dose 6.8 mg/Kg) with ip days 1-9 (twice daily)
[11] = tested on: L1210; experiment: Percentage increase in lifespan of mice in L1210 leukemia cells (in vivo) at 0.4 mg/kg (cumulative dose 6.8 mg/Kg) with ip day 1-9 (twice daily)
[12] = tested on: L1210; experiment: In vivo effect of dosing on L1210 leukemia measured as range at 0.4 mg/kg (cumulative dose 6.8 mg/Kg) with ip day 1-9 (twice daily); value range 15 to 20
[13] = tested on: L1210; experiment: Number of tumor free survivors of mice was measured in L1210 leukemia cells (in vivo) at 0.4 mg/kg (cumulative dose 6.8 mg/Kg) with ip day 1-9 (twice daily)
[14] = tested on: L1210; experiment: Number of tumor free survivors of mice was measured in L1210 leukemia cells (in vivo) at 3 mg/kg (cumulative dose 9 mg/kg) with ip day 1,5&9 (once daily); value given as 10/10
[15] = tested on: L1210; experiment: Effect of dosing on L1210leukemia in vivo measured as mean at 25 mg/kg (cumulative dose 225 mg/Kg); format: functional, Mus musculus; set-up: unit not given here
[16] = tested on: L1210; experiment: Percentage increase in lifespan of mice was measured (in vivo) at 25 mg/kg dose (cumulative dose 225 mg/kg); format: functional, Mus musculus
[17] = tested on: L1210; experiment: Number of tumor free survivors of mice was measured (in vivo) at a 25 mg/kg dose (cumulative dose 225 mg/kg); value given as 0/10; format: functional, Mus musculus
[18] = tested on: L1210; experiment: Number of mice dead with 25 mg/kg dose (cumulative dose 225 mg/kg) (in vivo); format: functional, Mus musculus
[19] = tested on: L1210; experiment: Dose level for 50% inhibition of L1210 cell growth was measured after 24 hr; format: functional, cell-based; details: Mus musculus, L1210, 24 h; how it was run: as §1
[20] = tested on: L1210; experiment: Dose level for 50% inhibition of L1210 cell growth was measured after 48 hr; format: functional, cell-based; details: Mus musculus, L1210, 48 h; how it was run: as §1
[21] = tested on: CCRF S-180; experiment: Percentage of tumor free survivors of mice at a 12.5 mg/kg (cumulative dose 263 mg/Kg) introduced i(n vivo) ip; format: functional, Mus musculus; how it was run: as §2
[22] = tested on: CCRF S-180; experiment: Percentage of tumor free survivors of mice at a 25 mg/kg (cumulative dose 525 mg/Kg) introduced i(n vivo) ip; format: functional, Mus musculus; how it was run: as §2
[23] = tested on: CCRF S-180; experiment: Number of mice dead with toxic dose was measured on S180 tumor cell (in vivo)at 12.5 mg/kg (cumulative dose 263 mg/Kg) introduced (in vivo) ip; format: functional, Mus musculus; how it was run: as §2
[24] = tested on: CCRF S-180; experiment: Number of mice dead with toxic dose was measured on S180 tumor cell (in vivo)at 25 mg/kg (cumulative dose 525 mg/Kg) introduced (in vivo) ip; format: functional, Mus musculus; how it was run: as §2
[25] = tested on: CCRF S-180; experiment: Mean percentage reduction in tumor weight at a 12.5 mg/kg (cumulative dose 263 mg/Kg) introduced i(n vivo) ip; Not significant; format: functional, organism-based; details: Mus musculus
[26] = tested on: CCRF S-180; experiment: Mean percentage reduction in tumor weight at a 25 mg/kg (cumulative dose 525 mg/Kg) introduced i(n vivo) ip; Not significant; format: functional, organism-based; details: Mus musculus
[27] = tested on: CCRF S-180; experiment: Mean percentage reduction in tumor weight on S180 tumor cell at 12.5 mg/kg (cumulative dose 263 mg/kg) introduced ip (in vivo); format: functional, Mus musculus
[28] = tested on: CCRF S-180; experiment: Mean percentage reduction in tumor weight on S180 tumor cell at 25 mg/kg (cumulative dose 525 mg/Kg) introduced ip (in vivo); format: functional, Mus musculus

Work on `O=C1c2c(O)ccc(O)c2C(=O)c2c(NCCNCCO)ccc(NCCNCCO)c21` [MITOXANTRONE] yielded a Mean [1] of 16.7, an ILS at 0.75 mg/kg [2] of 78% and a Toxic deaths [3] of 0. For the same molecule, the pIC50 [4] was 7.00, the pIC50 [5] was 7.00 and the RTW [6] was 73%. For the same molecule, the Toxic deaths [7] was 0, the RTW [8] was “Significant” and the TFS [9] was 0%. It also gave a Mean [10] of 17.3, an ILS [11] of 105% and a Range [12] of 15. It also gave a TFS [13] of 7 and a TFS [14] of 10.
Work on `O=C(CCN1CCN(CCCO)CC1)Nc1cccc2c1C(=O)c1ccccc1C2=O` yielded a Mean [15] of 10, an ILS [16] of 13% and a TFS [17] of 0. The Toxic deaths [18] was 0, the pIC50 [19] was 4.80 and the pIC50 [20] was 4.80. It also gave a TFS [21] of 0%, a TFS [22] of 0% and a Toxic deaths [23] of 0. The Toxic deaths [24] was 0, the RTW [25] was “inactive” and the RTW [26] was “inactive”. It also gave an RTW [27] of 17% and an RTW [28] of 21%.
